Each structure is given as a SMILES string.

What all share (format): functional, A2780 ADR
The nature of assay [1]: Reversal of multidrug resistance in human 2780AD cells assessed as [3H]vincristine accumulation at 0.1 ug/mL after 2 hrs relative to control. Put shortly:
(§1)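 Multidrug-resistant human ovarian cancer 2780AD cells were exposed to taxoids at 0.1, 1 or 10 µg/mL. Radiolabelled vincristine accumulated in the cells was measured as dpm/well, using means of triplicate determinations. Results are expressed as % of vincristine accumulated relative to the control experiment. They were also scored on a seven-level index according to the range of relative accumulation.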

Assay [2] can be described thus: Reversal of multidrug resistance in human 2780AD cells assessed as [3H]vincristine accumulation at 10 ug/mL after 2 hrs relative to control. Put shortly:
as §1

A short description of assay [3]: Reversal of multidrug resistance in human 2780AD cells assessed as [3H]vincristine accumulation at 10 ug/mL after 2 hrs relative to verapamil.
The nature of assay [4]: Reversal of multidrug resistance in human 2780AD cells assessed as [3H]vincristine accumulation at 1 ug/mL after 2 hrs relative to control. Put shortly:
as §1

Assay [5] can be described thus: Reversal of multidrug resistance in human 2780AD cells assessed as [3H]vincristine accumulation at 1 ug/mL after 2 hrs relative to verapamil.
The nature of assay [6]: Reversal of multidrug resistance in human 2780AD cells assessed as [3H]vincristine accumulation at 0.1 ug/mL after 2 hrs relative to verapamil.

For the compound `C=C1[C@@H](OC(C)=O)CC[C@@]2(C)C[C@H](OC(C)=O)C3=C(C)C[C@H](OC(C)=O)[C@@H]([C@@H](OC(C)=O)[C@H]12)C3(C)C` [TAXUYUNNANINE C], the Activity amounted to 105% in assay [1]; 244% in assay [2]; 78% in assay [3]; 155% in assay [4]; 97% in assay [5]; 91% in assay [6].
On to `COc1ccc(CCN(C)CCCC(C#N)(c2ccc(OC)c(OC)c2)C(C)C)cc1OC` (configuration not stated) [VERAPAMIL], for which the figures for the Activity in assay [1], in assay [2] and in assay [4] were 117%, 531% and 207%, respectively.
Consider `C=C1[C@@H](OC(C)=O)CC[C@@]2(C)C[C@H](OC(C)=O)C3=C(C)C[C@H](OC(=O)CC)[C@@H]([C@@H](OC(C)=O)[C@H]12)C3(C)C`, for which the Activity in assay [1] came to 119%; in assay [2], 770%; in assay [3], 145%; in assay [4] it was 295%; in assay [5], 134%; in assay [6], 102%.
Take `C=C1[C@@H](OC(C)=O)CC[C@@]2(C)C[C@H](OC(C)=O)C3=C(C)C[C@H](OC(=O)C(C)C)[C@@H]([C@@H](OC(C)=O)[C@H]12)C3(C)C`: the Activity in assay [1] is recorded as 96%; in assay [2], 522%; in assay [3] it was 98%; in assay [4], 195%; in assay [5] it was 95%; in assay [6] it was 82%.
`C=C1[C@@H](OC(C)=O)CC[C@@]2(C)C[C@H](OC(C)=O)C3=C(C)C[C@H](OC(=O)C(C)C(C)O)[C@@H]([C@@H](OC(C)=O)[C@H]12)C3(C)C` (some centres not stated) [YUNNANXANE]: the Activity was 112% in assay [1]; 234% in assay [2]; 75% in assay [3]; 150% in assay [4]; 94% in assay [5]; 97% in assay [6].
